# Assay results reported in PubChem BioAssay AID623869 (Vanderbilt High Throughput Screening Facility, 2012).
# Among all 2,100 compounds or so, about 75 (4%) were called active.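 The calls were made as follows: active = calcium fluorescence trace judged by eye to show a response, as agonist, enhancer of the glutamate response, or inhibitor; inactive = trace judged by eye to show no response.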 The entries come from a sample that favours actives as a whole.
# Target: Metabotropic glutamate receptor 8 (Rattus norvegicus) (UniProt P70579)
# Experiment: mGlu8-mediated intracellular calcium response modulators – cell-based, HEK293 rmGlu8, Gqi9 chimera, Fluo-4 calcium, counter-screen for GIRK activator project, confirmation (AID 623869)
# Settings: HEK293 rmGlu8/Gqi9 calcium flux, Fluo-4 fluorescence; glutamate at EC20 added after compound
# Summary of the method: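 Material: rat mGlu8 HEK-293 cells with transient Gqi9; medium: HEPES-buffered HBSS, pH 7.4; reagent: EC20 glutamate; dosing: one dose, 20 µM addition solution, 0.2% DMSO; incubation: compound 4 min before glutamate, then 2 min recording; measured by: Fluo-4 calcium fluorescence, 1 Hz; evaluation: F/F0 fluorescence traces judged visually for each well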
# Chain of Metabotropic glutamate receptor 8 (Rattus norvegicus) (P70579 whole entry, looked up): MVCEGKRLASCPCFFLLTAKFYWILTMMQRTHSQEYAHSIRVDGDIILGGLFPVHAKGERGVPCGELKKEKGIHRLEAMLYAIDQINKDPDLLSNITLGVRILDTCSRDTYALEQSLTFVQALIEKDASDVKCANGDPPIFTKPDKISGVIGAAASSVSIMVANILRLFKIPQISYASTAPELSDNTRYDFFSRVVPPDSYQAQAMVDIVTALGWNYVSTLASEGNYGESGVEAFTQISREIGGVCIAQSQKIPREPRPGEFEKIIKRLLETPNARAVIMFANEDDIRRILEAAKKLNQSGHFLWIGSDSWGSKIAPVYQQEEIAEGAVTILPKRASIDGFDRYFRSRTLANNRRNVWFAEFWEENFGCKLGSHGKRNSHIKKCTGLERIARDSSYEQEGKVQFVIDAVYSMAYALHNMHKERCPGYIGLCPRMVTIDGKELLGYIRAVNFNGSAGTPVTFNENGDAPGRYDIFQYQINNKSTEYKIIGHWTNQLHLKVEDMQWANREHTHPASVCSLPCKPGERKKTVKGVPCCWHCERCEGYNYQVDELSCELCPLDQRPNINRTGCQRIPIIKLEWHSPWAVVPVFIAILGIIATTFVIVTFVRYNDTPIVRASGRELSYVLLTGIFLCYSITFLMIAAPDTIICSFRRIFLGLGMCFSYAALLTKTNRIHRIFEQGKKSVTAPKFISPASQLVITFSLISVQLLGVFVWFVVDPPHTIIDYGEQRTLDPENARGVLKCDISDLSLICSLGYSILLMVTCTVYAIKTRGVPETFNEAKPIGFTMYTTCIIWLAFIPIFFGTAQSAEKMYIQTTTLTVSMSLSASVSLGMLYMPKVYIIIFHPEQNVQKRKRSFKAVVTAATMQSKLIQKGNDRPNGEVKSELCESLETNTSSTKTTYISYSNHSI
row,SMILES,outcome
1,O=C(NC(=S)N1CCN(Cc2ccccc2)CC1)c1ccccc1,inactive; 0
2,C=CCN(CC=C)C(=S)NC(=O)/C=C/c1ccc(C)cc1,inactive; 0
3,O=c1c2cc(Br)ccc2nc(-c2cccc(C(F)(F)F)c2)n1O,active; 1
4,CCCCCC(=O)NC(=S)NNC(=O)c1ccc([N+](=O)[O-])cc1,active; 1
5,S=c1nc(-c2ccc(Br)cc2)oc2c1CCCC2,inactive; 0
6,Cc1cc(C)c2[nH]c(=S)cc(C)c2c1,inactive; 0
7,O=C(NC(=S)NCCc1ccccc1)c1ccco1,inactive; 0
8,Cc1cccc(NC(=S)NC(=O)c2ccco2)n1,inactive; 0
9,CCOC(=O)c1ccccc1NC(=O)CSc1nnc(COc2ccccc2C)n1C,inactive; 0
10,Cc1ccccc1NC(=S)NC(=O)c1cncc(Br)c1,inactive; 0
11,O=C(c1cc(-c2ccccc2)on1)N1CCCC1,inactive; 0
12,S=c1[nH]nc(-c2ccccn2)n1/N=C/c1ccc(Br)s1,inactive; 0
13,Cc1cc(NC(=O)Nc2ccccc2)n(-c2ccccc2)n1,inactive; 0
14,Cc1ccccc1C(=O)Nc1ccccc1C(=O)N/N=C\c1ccco1,inactive; 0
15,COc1ccc(C2=Nn3c(nnc3C3CCCCC3)SC2)cc1OC,active; 2
16,Cc1ccccc1C(=O)NNC(=S)NC(=O)COc1ccccc1,active; 1
17,Cc1ccc(C(=O)NNC(=S)NC(=O)c2ccc(Cl)cc2)cc1,inactive; 4
18,O=C(NN=c1c(=O)c2ccccc2c1=O)c1ccccc1,inactive; 0
19,CC(C)c1nc(N2CCOCC2)c(C#N)c2c1CCCC2,inactive; 0
20,Cc1ccccc1NC(=S)NNC(=O)c1csc2c1CCC(C)C2 (centres undefined),inactive; 0
21,O=[N+]([O-])c1ccc(/C=N/NC(=S)Nc2ccccc2F)o1,inactive; 0
22,Cc1sc2nc(C(C)C)nc(SCC(=O)NCc3ccco3)c2c1C,inactive; 0
23,CCCCNC(=S)NC(=O)c1ccc([N+](=O)[O-])cc1,inactive; 0
24,Cc1ccc(NC(=S)NNc2ncc(C(F)(F)F)cc2Cl)c(C)c1,inactive; 0
25,CCC1(c2ccc(Cl)cc2)NC(=S)N(c2ccccc2)N1 (centres undefined),inactive; 0
26,CC(C)(C)C(=O)NC(=S)NNC(=O)c1sc2ccccc2c1Cl,active; 1
27,CCCc1ccc(OCC(=O)NNC(=S)NC(=O)c2ccco2)cc1,inactive; 3

row,SMILES,outcome
1,COC(=O)c1sccc1NC(=O)CSc1ccccc1NS(=O)(=O)c1cc(Cl)ccc1Cl,inactive; 0
2,O=C(NC(=S)N1CCCCC1)c1cccs1,inactive; 0
3,Cc1cccc(NC(=S)N/C(=N/S(=O)(=O)c2ccccc2)c2ccccc2)c1,inactive; 0
4,COC(=O)c1ccccc1NC(=S)NC(=O)c1ccccc1,inactive; 0
5,CCOC(=O)c1c2n(c3c(NCc4ccccc4)ncnc13)CCCC2,inactive; 0
6,CN(C)S(=O)(=O)c1cccc(NC(=S)Nc2ccc(Cl)cc2Cl)c1,inactive; 4
7,O=C(N/N=C\c1cc(Br)c(Br)o1)c1cncc(Br)c1,inactive; 0
8,O=C(COc1ccccc1)NC(=S)Nc1cccc([N+](=O)[O-])c1,inactive; 0
9,COC(=O)c1ccc(CSc2nnc(Nc3ccccc3OC)s2)o1,inactive; 0
10,O=C(CC(O)(C(F)(F)F)C(F)(F)F)Nc1ccc(Cl)c(Cl)c1,active; 1
11,Cc1cccc(C(=O)NC(=S)NNC(=O)c2cccs2)c1,active; 1
12,O=C(Nc1ccccc1)c1ccccc1NS(=O)(=O)c1ccc(Cl)s1,active; 1
13,Brc1ccccc1C1=Nn2c(nnc2-c2ccccc2)SC1,inactive; 0
14,COC(=O)c1cc(CSc2nc3ccc(C)cc3[nH]2)oc1C,inactive; 0
15,O=C(N/N=C/c1ccccn1)c1ccc(Br)cc1,inactive; 0
16,Cc1ccc(OCC(=O)NNC(=O)C(C)Sc2ncnc3sc(C)c(C)c23)cc1 (centres undefined),inactive; 0
17,CCn1c(O)c(N=NC(=O)CNc2cccc(C)c2)c2ccccc21,inactive; 0
18,O=C(NC(=S)N(CCCCO)C1CCCCC1)c1sc2ccccc2c1Cl,inactive; 0
19,Cc1cccc(NC(=O)NC(=S)NC(=O)c2ccccc2)c1,inactive; 0
20,Cc1cccc(C(=O)NNC(=O)C(=O)NC(C)(C)C)c1,inactive; 0
21,O=C(NCc1ccccc1)c1ccc2c(=O)n(CCCN3CCCC3=O)c(=S)[nH]c2c1,active; -1
22,Cc1cc(C)n(-c2nnc(C)n2/N=C/c2ccccc2OCc2ccccc2Cl)n1,inactive; 0
23,CSCSC1=C(C#N)C(c2ccccc2Cl)C(C(C)=O)=C(C)N1 (centres undefined),inactive; 0
24,Cc1[nH]n(-c2ccc(Cl)cc2)c(=O)c1/C=N/c1nnc(-c2ccccc2)s1,inactive; 0
25,CCOc1cc(-c2noc(-c3cccnc3)n2)ccc1OC,inactive; 0
26,CC(Oc1ccc(Cl)cc1Cl)C(=O)NC(=S)N1CCc2ccccc21 (centres undefined),inactive; 0
27,CCCCNC(=S)NC(=O)c1ccc(Cl)cc1Cl,inactive; 0
